Data on 28 compounds can be found in PubChem BioAssay AID493053 (Broad Institute, 2011).

Each structure is given as a SMILES string. Where “and” joins values, the source holds several entries; their conditions need not be identical. Equal entries are not always repeated. Calls of active or inactive are those of the source.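 How the source made its calls: active means signal falling with dose, half-maximal concentration at or below ten times the highest valid dose tested; inconclusive means flat curve with loss between 30% and 70%, or a poor fit; inactive means the rest, including flat or rising curves.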

Test system in one test: not listed separately
Nature of the test: Ras-transformed BJeLR cell killing – BJeLR cells, dry powder, set 2, dose response (AID 493053). To be noted: BJeLR fibroblasts viability, Alamar Blue fluorescence, 48 h; at 48 µM (top of the series). In short, it runs like this: (§1)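 Medium: DMEM and M199 growth medium with heat-inactivated fetal bovine serum. Schedule: 48-h compound exposure (37 °C, 5% CO2), then ~16-h dye incubation. Detection: Alamar Blue fluorescence, excitation 544 nm, emission 590 nm.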
`Cc1ccc(C(=O)N2CCN(C(c3ccccc3)c3ccccc3)CC2)c([N+](=O)[O-])c1`: the activity change, negative = viability loss is 14.9% (inactive).

Turning to `CC(=O)Nc1c(C(=O)N2CCN(C(c3ccccc3)c3ccccc3)CC2)noc1C`, the activity change, negative = viability loss was 11.2% (inactive).

Take `Cc1onc(C(=O)N2CCN(C(c3ccccc3)c3ccccc3)CC2)c1C`: the activity change, negative = viability loss was 15.3% (inactive).

For `O=C(c1noc2ccccc12)N1CCN(C(c2ccccc2)c2ccccc2)CC1`, the activity change, negative = viability loss is 3.47% (inactive).

Turning to `O=[N+]([O-])c1ccc(CN2CCN(C(c3ccccc3)c3ccccc3)CC2)o1`, the activity change, negative = viability loss was 2.87% (inactive).

As for `CC(C)c1onc(C(=O)N2CCN(C(c3ccccc3)c3ccccc3)CC2)c1[N+](=O)[O-]`, the activity change, negative = viability loss was 2.95% (inactive).

`Cc1onc(C(=O)N2CCN(C(c3ccncc3)c3ccncc3)CC2)c1[N+](=O)[O-]`: the activity change, negative = viability loss is 8.19% (inactive).

With `Cc1onc(C(=O)N2CCN(C(c3ccccn3)c3ccccn3)CC2)c1[N+](=O)[O-]`, the activity change, negative = viability loss is 9.75% (inactive).

As to `O=C(c1ccc([N+](=O)[O-])o1)N1CCCN(C(c2ccccc2)c2ccccc2)CC1`, the activity change, negative = viability loss is -4.17% (inactive).

For `Cc1onc(C(=O)N2CCN(C(c3ccccc3)c3ccccc3)CC2)c1N`, the activity change, negative = viability loss is 10.4% (inactive).

With `Cc1onc(C(=O)N2CCN(C(c3ccccc3)c3ccccc3)CC2)c1Br`, the activity change, negative = viability loss was 11.7% (inactive).

Regarding `Cc1onc(C(=O)N2CCN(C(c3ccccc3)c3ccccc3)CC2)c1NS(C)(=O)=O`, the activity change, negative = viability loss is 15.2% (inactive).

As to `Cc1oc(C)c(C(=O)N2CCN(C(c3ccccc3)c3ccccc3)CC2)c1C`, the activity change, negative = viability loss was 12.2% (inactive).

Still in this test, the particulars now being: BJeLR fibroblasts viability, Alamar Blue fluorescence, 48 h; at 68 µM (top of the series).
Consider `COc1ccccc1N1CCN(C(=O)c2noc(C)c2[N+](=O)[O-])CC1`, for which the activity change, negative = viability loss was -5.96% (inactive).

Take `Cc1onc(C(=O)NCc2ccc(F)cc2)c1[N+](=O)[O-]`: the activity change, negative = viability loss is -1.57% (inactive).

As for `Cc1cc(C(=O)N2CCN(Cc3ccccc3)CC2)no1`, the activity change, negative = viability loss was 4.49% (inactive).

Regarding `CCOC(=O)N1CCN(C(=O)c2noc(C)c2[N+](=O)[O-])CC1`, the activity change, negative = viability loss was -2.12% (inactive).

Consider `Cc1onc(C(=O)N2CCOCC2)c1[N+](=O)[O-]`, for which the activity change, negative = viability loss was -1.92% (inactive).

For another test, the system named is BJeLR fibroblasts viability, Alamar Blue fluorescence, 48 h. The description is as above.
Conditions: not given
In short, it runs like this:
as §1
In the case of `Cc1onc(C(=O)N2CCN(C(c3ccc(F)cc3)c3ccc(F)cc3)CC2)c1[N+](=O)[O-]`, the AC50 was 183 nM.

As for `O=C(c1ccc([N+](=O)[O-])o1)N1CCN(C(c2ccc(F)cc2)c2ccc(F)cc2)CC1`, the AC50 is 50800 nM.

As to `COc1ccc(C(c2ccc(OC)cc2)N2CCN(C(=O)c3noc(C)c3[N+](=O)[O-])CC2)cc1`, the AC50 is 1570 nM.

With `Cc1onc(C(=O)N2CCN(C(c3ccccc3)c3ccc(Cl)cc3)CC2)c1[N+](=O)[O-]` (stereo not drawn), the AC50 is 129 nM.

Consider `Cc1onc(C(=O)N2CCN(C(c3ccc(Cl)cc3)c3ccc(Cl)cc3)CC2)c1[N+](=O)[O-]`, for which the AC50 is 71 nM.

As for `Cc1onc(C(=O)N2CCN(C(c3ccccc3)c3ccccc3)CC2)c1[N+](=O)[O-]`, the AC50 is 2270 nM and 1030 nM.

In the case of `Cc1onc(C(=O)N2CCCN(C(c3ccccc3)c3ccccc3)CC2)c1[N+](=O)[O-]`, the AC50 was 773 nM.

`Cc1onc(C(=O)N2CCN(Cc3ccccc3)CC2)c1[N+](=O)[O-]`: the AC50 was 65300 nM.

Turning to `Cc1onc(C(=O)NCCNC(c2ccccc2)c2ccccc2)c1[N+](=O)[O-]`, the AC50 is 21600 nM.

As for `O=C(NCCNC(c1ccccc1)c1ccccc1)c1ccc([N+](=O)[O-])o1`, the AC50 is 39100 nM.

The AC50 is the concentration at which the activity in the assay is half-maximal.
